Active and inactive are the calls of the source. The calls are words filed in the database; no cut-off is given here.
Key:
[1] = target: T1, Signal transducer and activator of transcription 5A (Homo sapiens) (UniProt P42229); assay: Inhibition of STAT5 Tyr694/699 phosphorylation in p53-deficient human HL60 cells at 20 to 50 uM after 6 hrs by Western blot analysis; assay type: cell-based; conditions: HL-60
T1 sequence (whole entry): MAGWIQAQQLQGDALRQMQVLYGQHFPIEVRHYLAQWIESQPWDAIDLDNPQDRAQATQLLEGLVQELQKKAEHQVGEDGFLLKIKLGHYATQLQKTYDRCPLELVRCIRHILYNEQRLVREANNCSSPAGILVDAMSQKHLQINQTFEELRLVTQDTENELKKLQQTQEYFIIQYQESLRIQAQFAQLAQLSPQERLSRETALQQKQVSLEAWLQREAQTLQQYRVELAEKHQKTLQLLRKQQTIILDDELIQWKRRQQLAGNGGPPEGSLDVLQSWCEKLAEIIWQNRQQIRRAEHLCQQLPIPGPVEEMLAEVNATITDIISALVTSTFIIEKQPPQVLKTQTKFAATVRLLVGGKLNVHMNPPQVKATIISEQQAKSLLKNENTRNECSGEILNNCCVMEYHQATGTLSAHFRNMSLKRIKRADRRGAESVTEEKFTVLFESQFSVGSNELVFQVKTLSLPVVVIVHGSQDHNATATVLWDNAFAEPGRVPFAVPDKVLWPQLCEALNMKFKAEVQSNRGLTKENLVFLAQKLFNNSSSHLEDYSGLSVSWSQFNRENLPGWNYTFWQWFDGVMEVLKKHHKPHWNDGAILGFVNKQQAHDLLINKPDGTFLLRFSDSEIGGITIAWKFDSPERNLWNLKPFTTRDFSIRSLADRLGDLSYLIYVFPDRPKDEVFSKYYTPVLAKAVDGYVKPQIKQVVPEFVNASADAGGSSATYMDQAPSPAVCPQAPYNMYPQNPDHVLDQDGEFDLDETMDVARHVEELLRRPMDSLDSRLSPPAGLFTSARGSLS

[2] = target: T2, Signal transducer and activator of transcription 6 (Homo sapiens) (UniProt P42226); assay: Inhibition of STAT6 protein expression in p53-deficient human HL60 cells at 20 to 50 uM after 6 hrs by Western blot analysis; assay type: cell-based; conditions: HL-60
T2 sequence (whole entry): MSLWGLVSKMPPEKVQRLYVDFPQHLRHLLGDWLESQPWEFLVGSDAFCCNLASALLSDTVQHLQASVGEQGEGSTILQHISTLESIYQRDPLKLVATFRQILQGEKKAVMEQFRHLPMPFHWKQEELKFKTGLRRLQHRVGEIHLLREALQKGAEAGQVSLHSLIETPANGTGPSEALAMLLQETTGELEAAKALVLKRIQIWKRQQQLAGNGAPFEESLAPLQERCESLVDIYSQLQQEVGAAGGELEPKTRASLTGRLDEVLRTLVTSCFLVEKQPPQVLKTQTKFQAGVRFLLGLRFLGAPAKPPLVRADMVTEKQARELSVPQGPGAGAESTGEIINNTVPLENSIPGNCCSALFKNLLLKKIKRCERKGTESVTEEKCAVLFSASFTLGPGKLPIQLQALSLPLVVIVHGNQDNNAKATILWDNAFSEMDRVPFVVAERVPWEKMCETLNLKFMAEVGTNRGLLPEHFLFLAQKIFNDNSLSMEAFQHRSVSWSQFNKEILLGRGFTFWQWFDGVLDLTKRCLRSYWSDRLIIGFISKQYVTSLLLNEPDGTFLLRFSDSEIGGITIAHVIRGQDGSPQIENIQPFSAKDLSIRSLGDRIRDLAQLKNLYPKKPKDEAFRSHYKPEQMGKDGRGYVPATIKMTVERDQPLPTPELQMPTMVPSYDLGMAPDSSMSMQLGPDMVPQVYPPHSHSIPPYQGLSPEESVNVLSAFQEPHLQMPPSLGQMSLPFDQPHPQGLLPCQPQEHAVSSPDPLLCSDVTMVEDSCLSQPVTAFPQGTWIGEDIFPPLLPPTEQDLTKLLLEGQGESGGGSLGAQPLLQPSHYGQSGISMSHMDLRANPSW

HL-60 [3] = assay: Induction of autophagy in p53-deficient human HL60 cells at 50 uM after 6 hrs by acridine orange staining; assay type: functional, cell-based
Procedure, shortened: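 Autophagy scored by flow cytometry of HL-60 cells stained with acridine orange after 6 h exposure.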

HL-60 [4] = assay: Anticancer activity against human HL60 cells after 48 hrs by MTT assay; assay type: functional, cell-based; conditions: HL-60, 48 h
Procedure, shortened: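 Cell proliferation measured by MTT. Cells are incubated with each analog for 48 h at the indicated concentrations, then MTT reduction is read as an index of viability. OD of the untreated control is taken as 100% viability, and IC50 is derived from this.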

[5] = target: Signal transducer and activator of transcription 3 (Homo sapiens) (UniProt P40763); assay: Inhibition of STAT3 Thr705 phosphorylation in p53-deficient human HL60 cells at 20 to 50 uM after 6 hrs by Western blot analysis; assay type: cell-based; conditions: HL-60
Signal transducer and activator of transcription 3 (Homo sapiens), sequence (P40763 whole entry): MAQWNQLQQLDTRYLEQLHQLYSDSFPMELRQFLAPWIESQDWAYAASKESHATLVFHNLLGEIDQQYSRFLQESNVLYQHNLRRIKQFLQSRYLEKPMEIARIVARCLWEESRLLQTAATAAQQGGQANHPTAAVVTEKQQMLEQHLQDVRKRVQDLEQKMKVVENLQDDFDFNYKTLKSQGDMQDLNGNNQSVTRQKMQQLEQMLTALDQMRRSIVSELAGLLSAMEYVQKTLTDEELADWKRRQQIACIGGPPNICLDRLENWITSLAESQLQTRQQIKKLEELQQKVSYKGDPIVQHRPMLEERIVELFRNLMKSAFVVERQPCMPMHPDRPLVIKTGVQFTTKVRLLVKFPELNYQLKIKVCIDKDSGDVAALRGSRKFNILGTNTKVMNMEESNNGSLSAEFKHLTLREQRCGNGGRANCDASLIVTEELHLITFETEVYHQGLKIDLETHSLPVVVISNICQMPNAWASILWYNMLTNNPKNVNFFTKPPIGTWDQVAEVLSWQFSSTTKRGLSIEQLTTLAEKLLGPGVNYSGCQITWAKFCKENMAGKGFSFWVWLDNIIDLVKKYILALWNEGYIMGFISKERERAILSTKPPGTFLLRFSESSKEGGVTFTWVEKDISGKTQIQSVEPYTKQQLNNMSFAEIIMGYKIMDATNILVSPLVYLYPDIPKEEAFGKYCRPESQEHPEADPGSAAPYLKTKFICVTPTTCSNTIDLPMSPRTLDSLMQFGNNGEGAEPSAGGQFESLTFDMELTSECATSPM

HL-60 [6] = assay: Inhibition of STAT3alpha protein expression in p53-deficient human HL60 cells at 20 to 50 uM after 6 hrs by Western blot analysis; assay type: cell-based
SW-620 = assay: Anticancer activity against human SW620 cells assessed as growth inhibition at 50 uM after 48 hrs by SRB assay; assay type: functional; conditions: SW-620, 48 h, read-out: GI
Procedure, shortened: (§1)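 Cells exposed to test compounds at 50 µM for 48 h. Read-out is percent growth inhibition, with SEM given. 5-Fluorouracil and adriamycin serve as reference agents.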

PC-3 = assay: Anticancer activity against human PC3 cells assessed as growth inhibition at 50 uM after 48 hrs by SRB assay; assay type: functional; conditions: PC-3, 48 h, read-out: GI; procedure, shortened: as §1
COLO 205 = assay: Anticancer activity against human COLO205 cells assessed as growth inhibition at 50 uM after 48 hrs by SRB assay; assay type: functional; conditions: COLO 205, 48 h, read-out: GI; procedure, shortened: as §1
HL-60 [7] = assay: Induction of apoptosis in p53-deficient human HL60 cells assessed as post-apoptotic cells at 50 uM after 6 hrs by FITC-conjugated annexinV/PI-based flow cytometric analysis (reference value: 1 %); assay type: functional
Procedure, shortened: (§2)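 HL-60 cells incubated with each analog at 50 µM for 6 h, stained with annexin V-FITC/propidium iodide and analysed by flow cytometry. Lower right quadrant is apoptotic, upper right post-apoptotic, upper left necrotic. Three experiments, with representative dot plots shown.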

[8] = target: Signal transducer and activator of transcription 3 (Homo sapiens) (UniProt P40763); assay: Inhibition of STAT3 Ser727 phosphorylation in p53-deficient human HL60 cells at 20 to 50 uM after 6 hrs by Western blot analysis; assay type: cell-based; conditions: HL-60
[9] = target: T1, Signal transducer and activator of transcription 5A (Homo sapiens); assay: Inhibition of STAT5 protein expression in p53-deficient human HL60 cells at 20 to 50 uM after 6 hrs by Western blot analysis; assay type: cell-based; conditions: HL-60
DU-145 = assay: Anticancer activity against human DU145 cells assessed as growth inhibition at 50 uM after 48 hrs by SRB assay; assay type: functional; conditions: DU-145, 48 h, read-out: GI; procedure, shortened: as §1
HL-60 [10] = assay: Induction of necrosis in p53-deficient human HL60 cells at 50 uM after 6 hrs by FITC-conjugated annexinV/PI-based flow cytometric analysis; assay type: functional, cell-based; procedure, shortened: as §2

- inhibition [1]: Active
- inhibition [2]: Active
- IC50 (HL-60 [4]): 11 µM
- inhibition [5]: Active
- inhibition [8]: Active
- inhibition [9]: Active
SMILES: CCCC(=O)O[C@@H]1CC[C@@]2(C)[C@@H](CC[C@]3(C)[C@@H]2C(=O)C=C2[C@@H]4[C@@H](C)[C@H](C)CC[C@]4(C)CC[C@]23C)[C@@]1(C)C(=O)O
- Activity (HL-60 [3]): inactive
- inhibition (HL-60 [6]): Active
- inhibition of growth at 50 µM (SW-620): 97%
- inhibition of growth at 50 µM (PC-3): 96%
- inhibition of growth at 50 µM (COLO 205): 94%
- Activity (HL-60 [7]): 48%
- inhibition of growth at 50 µM (DU-145): 93%
- Activity (HL-60 [10]): inactive
